Assay [1] deals with MCF7. In words: Reversal of multidrug-resistance in vinblastin-sensitive human MCF7 cells assessed as reduction in vinblastine IC50 at 25 ug/ml relative to IC50 vinblastine alone. The class given is functional. A digest of the protocol:
(§1)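 Modulation by SRB assay. MCF-7 or MCF-7/Vin cells exposed 72 h to vinblastine (0.000 64−10 μg/mL) with or without glycolipid at 25 or 5 μg/mL (water−DMSO 9:1). Vinblastine IC50 taken from a semilog growth-inhibition plot. Reserpine 5 μg/mL as reference modulator. Reversal fold = IC50 of vinblastine alone ÷ IC50 with test compound.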

Assay [2] deals with MCF7. In words: Reversal of multidrug-resistance in human MCF7 cells assessed as reduction in vinblastine IC50 at 25 ug/ml relative to IC50 vinblastine alone. The class given is functional. The method in brief:
as §1

In assay [3] the test system is MCF7. The assay is described as follows: Cytotoxicity against vinblastin-sensitive human MCF7 cells assessed as growth inhibition after 72 hrs by SRB assay. The class given is functional, cell-based. The settings on record: MCF7, 72 h. A digest of the protocol:
(§2)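 SRB assay. Log-phase cells, RPMI 1640 + 10% FBS, treated in triplicate with test samples at 0.2−25 μg/mL, 72 h at 37 °C, 5% CO2, static conditions. IC50 (50% inhibition of control growth) read from a semilog plot of concentration (μg/mL) against % growth inhibition. Resistant subline kept in 0.192 μg/mL vinblastine; a vinblastine-free stock also maintained.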
In general terms: Sulforhodamine B stains cellular protein and so reports cell mass.

For assay [4], the system named is MCF7. In words: Reversal of multidrug-resistance in human MCF7 cells in presence of vinblastine assessed as reduction in vinblastine IC50 at 25 ug/ml relative to IC50 vinblastine alone. Format: functional. The method in brief:
as §1

Assay [5] relates to MCF7. In words: Cytotoxicity against human MCF7 cells assessed as growth inhibition after 72 hrs by SRB assay. Format: functional, cell-based. The settings on record: MCF7, 72 h. A digest of the protocol:
as §2

In assay [6] the test system is MCF7. In words: Cytotoxicity against human MCF7 cells assessed as growth inhibition after 72 hrs by SRB assay in presence of vinblastine. The settings on record: MCF7, 72 h. The class given is functional, cell-based. A digest of the protocol:
as §2

The structures appear in SMILES notation. Values after ≈ are worked out from the molar mass of the structure shown. Some results are limits rather than exact numbers.

By IC50 is commonly meant the concentration that inhibits the measured activity by half. Consider `CCCCCCCCCCCC(=O)O[C@H]1[C@@H](O)[C@@H](C)O[C@@H](O[C@@H]2[C@@H](O[C@@H]3O[C@H](CO)[C@@H](O)[C@H](O)[C@H]3O[C@@H]3O[C@H](C)[C@@H](O)[C@H](OC(=O)[C@@H](C)CC)[C@H]3O)[C@@H](OC(=O)[C@@H](C)CC)[C@H](O[C@H]3[C@@H]4O[C@H]5[C@H](O[C@H](CCC)CCCCCCC[C@H](O[C@@H]6O[C@H](C)[C@@H](O)[C@H](O)[C@H]6O)CC(=O)O[C@H]3[C@H](O)[C@@H](COC(C)=O)O4)O[C@H](C)[C@@H](O)[C@@H]5O)O[C@H]2C)[C@@H]1O`, for which the “fold change (FC)” value is recorded as 73.4 in assay [1], >1593 in assay [2] and >1906.3 in assay [4]. Moreover, the IC50 in assay [3], in assay [5] and in assay [6] was < 0.00064 µg/mL throughout.

As for `COC(=O)[C@H]1[C@H]2C[C@@H]3c4[nH]c5cc(OC)ccc5c4CCN3C[C@H]2C[C@@H](OC(=O)c2cc(OC)c(OC)c(OC)c2)[C@@H]1OC` [RESERPINE], the half-maximal inhibitory concentration (IC50) in assay [3] stood at 0.003 µg/mL (≈ 0.00493 µM); in assay [5], 0.037 µg/mL (≈ 0.0608 µM); in assay [6] it was 0.31 µg/mL.

As for `CC[C@]1(O)C[C@@H]2CN(CCc3c([nH]c4ccccc34)[C@@](C(=O)OC)(c3cc4c(cc3OC)N(C)[C@H]3[C@@](O)(C(=O)OC)[C@H](OC(C)=O)[C@]5(CC)C=CCN6CC[C@]43[C@@H]65)C2)C1` [VINBLASTINE], the IC50 in assay [5] was found to be 1.02 µg/mL (≈ 1.26 µM); in assay [6], 1.22 µg/mL.

The record behind these values is ChEMBL document CHEMBL3351834, “Jalapinoside, a macrocyclic bisdesmoside from the resin glycosides of Ipomea purga, as a modulator of multidrug resistance in human cancer cells” (J Nat Prod, 2015).
